In series [1] the test system is Rattus norvegicus. The series can be described thus: Ability to reduce the severity of PCP in immunosuppressed rats after(iv) administration of 10 mg/kg/day. To be noted: in the assay text read “1.25 mg/kg/day” for “10 mg/kg/day”. It counts as functional. In short, it runs like this: (§1)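 Male Sprague-Dawley rats (150–200 g, barrier raised) were given corticosteroids to induce PCP. From week 6, groups of eight or more received the compound by single daily iv injection in 0.4 mL saline for 14 days, generally at 10 mg/kg. Rats were killed at the end of week 8. GMS-stained lung sections were scored from 0.5 to 4 (4 = >50% involvement), with saline and pentamidine control groups.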

The next series has as its system Calf thymus DNA. The series is described as follows: DNA binding affinity at low ionic strength as change in midpoint. The format is nucleic-acid assay. The conditions noted are these: Bos taurus.
The test system of series [2] is Rattus norvegicus. The series can be described thus: (§2) Ability to reduce the severity of PCP in immunosuppressed rats after (iv) administration of 10 mg/kg/day. The format is functional. Put shortly: as §1
Series [3] can be described thus: Cytotoxicity in […], spleen and kidneys for pathologic changes by light microscopy.++ = most animals survived, with severe distress and marked local toxicity and some systemic toxicity and histopathologic abnormalities. The format is tissue-based. The conditions noted are these: rat. In short, it runs like this:
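Male Sprague-Dawley rats (150–200 g), corticosteroid-immunosuppressed to induce PCP; from week 6, single daily iv injection for 14 days, usually 10 mg/kg in 0.4 mL saline (lower if insoluble or toxic); killed end of week 8. Liver, spleen, kidneys examined by light microscopy; daily health observation; toxicity graded 0 to 4+ at 10 mg/kg or highest dose tested.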

The subject of a further series is Pneumocystis carinii. The series is described as §2. The format is functional. Put shortly:
as §1

The next series has as its target Serine protease 1 (Homo sapiens, UniProt P07477). The series can be described thus: Inhibition of trypsin by amidase assay.

SMILES strings stand for the structures.

Serine protease 1, sequence (P07477 whole entry): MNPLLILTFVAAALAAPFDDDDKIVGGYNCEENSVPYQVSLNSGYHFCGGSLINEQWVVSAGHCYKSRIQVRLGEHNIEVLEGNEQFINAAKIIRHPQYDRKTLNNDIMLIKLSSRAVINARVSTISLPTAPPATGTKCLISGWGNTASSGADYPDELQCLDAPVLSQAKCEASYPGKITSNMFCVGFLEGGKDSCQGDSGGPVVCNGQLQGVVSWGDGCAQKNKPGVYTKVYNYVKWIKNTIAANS

In turn, `Cl.N=C(N)c1ccc(OCCCCCCOc2ccc(C(=N)N)cc2[N+](=O)[O-])c([N+](=O)[O-])c1` registered a No. of animals in the series on Rattus norvegicus [1] of 1.
On to `Cl.N=C(N)c1ccc(NCCCNc2ccc(C(=N)N)cc2[N+](=O)[O-])c([N+](=O)[O-])c1`, for which the thermal shift (ΔTm) in the series on Calf thymus DNA is 12.8 °C. The No. of animals in the series on Rattus norvegicus [2] and with Pneumocystis carinii was 0 throughout. In addition, the Toxicity result in series [3] is “most animals survived, with severe distress and marked local toxicity and some systemic toxicity and histopathologic abnormalities”. At Serine protease 1, the affinity corresponds to a Ki of 4.3 µM.
